# Measurements: ChEMBL document CHEMBL3396946, “Design, synthesis and pharmacological evaluation of N-[4-(4-(alkyl/aryl/heteroaryl)-piperazin-1-yl)-phenyl]-carbamic acid ethyl ester derivatives as novel anticonvulsant agents” (Bioorg Med Chem Lett, 2015)
# The source made the active and inactive calls. The calls are words filed in the database; no cut-off is given here.
# How the values were obtained:
# Mus musculus [1] = assay: Anticonvulsant activity in intraperitoneally dosed Swiss albino mouse assessed as reduction in electrical stimulus-induced seizures after 4 hrs by maximal electroshock seizure test; assay type: functional
# Procedure, shortened: (§1)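 Adult male Swiss albino mice; test agents given i.p. at 30, 100 and 300 mg/kg, with animals examined 0.5 h and 4.0 h after injection. Value is the minimal dose protecting half or more of the mice; a dash means no activity at 300 mg/kg.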
# Mus musculus [2] = assay: Anticonvulsant activity in intraperitoneally dosed Swiss albino mouse assessed as reduction in clonic seizures after 4 hrs by subcutaneous pentylenetetrazole seizure test; assay type: functional; procedure, shortened: as §1
# [3] = Neurological toxicity in intraperitoneally dosed Swiss albino mouse assessed as motor impairment after 0.5 hrs by rotarod test; assay type: organism-based; conditions: in vivo, ip, read-out: MTD50
# [4] = Neurological toxicity in intraperitoneally dosed Swiss albino mouse assessed as motor impairment after 4 hrs by rotarod test; assay type: organism-based; conditions: in vivo, ip, read-out: MTD50
# Mus musculus [5] = assay: Anticonvulsant activity in Swiss albino mouse assessed as reduction in electrical stimulus-induced seizures at 300 mg/kg, ip after 0.5 hrs by maximal electroshock seizure test; assay type: functional, organism-based; parameters: dose 300 mg/kg; procedure, shortened: as §1
# Mus musculus [6] = assay: Anticonvulsant activity in Swiss albino mouse assessed as reduction in clonic seizures at 300 mg/kg, ip after 0.5 hrs by subcutaneous pentylenetetrazole seizure test; assay type: functional, organism-based; parameters: dose 300 mg/kg; procedure, shortened: as §1
# Mus musculus [7] = assay: Anticonvulsant activity in intraperitoneally dosed Swiss albino mouse assessed as reduction in clonic seizures after 0.5 hrs by subcutaneous pentylenetetrazole seizure test; assay type: functional; procedure, shortened: as §1
# Mus musculus [8] = assay: Anticonvulsant activity in Swiss albino mouse assessed as reduction in electrical stimulus-induced seizures at 300 mg/kg, ip after 4 hrs by maximal electroshock seizure test; assay type: functional, organism-based; parameters: dose 300 mg/kg; procedure, shortened: as §1
# Mus musculus [9] = assay: Anticonvulsant activity in Swiss albino mouse assessed as reduction in clonic seizures at 300 mg/kg, ip after 4 hrs by subcutaneous pentylenetetrazole seizure test; assay type: functional, organism-based; parameters: dose 300 mg/kg; procedure, shortened: as §1
# Mus musculus [10] = assay: Neurological toxicity in Swiss albino mouse assessed as motor impairment at 300 mg/kg, ip after 0.5 hrs by rotarod test; assay type: organism-based; parameters: dose 300 mg/kg, route intraperitoneal; conditions: in vivo
# Procedure, shortened: (§2)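 Adult male Swiss albino mice dosed i.p. at 30, 100 and 300 mg/kg, examined at 0.5 h and 4.0 h. Neurotoxicity is scored as failure to hold onto the rotating rod, with three successive trials. Value is the minimal dose active in half or more of the mice.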
# Mus musculus [11] = assay: Neurological toxicity in Swiss albino mouse assessed as motor impairment at 300 mg/kg, ip after 4 hrs by rotarod test; assay type: organism-based; parameters: dose 300 mg/kg, route intraperitoneal; conditions: in vivo; procedure, shortened: as §2
# Mus musculus [12] = assay: Toxicity in Swiss albino mouse assessed as induction of myoclonic jerks at 300 mg/kg, ip after 0.5 hrs during subcutaneous pentylenetetrazole seizure test; assay type: organism-based; parameters: dose 300 mg/kg
# Mus musculus [13] = assay: Anticonvulsant activity in intraperitoneally dosed Swiss albino mouse assessed as reduction in electrical stimulus-induced seizures after 0.5 hrs by maximal electroshock seizure test; assay type: functional; procedure, shortened: as §1
# Mus musculus [14] = assay: (§3) Anticonvulsant activity in Swiss albino mouse model of pentylenetetrazole-induced kindling related chronic epilepsy assessed as reduction in seizure severity score by at 5 mg/kg, ip administered daily for 5 weeks followed by injection of 30 mg/kg, ip PTZ on every alternate day till full kindling development; assay type: functional, organism-based
# Procedure, shortened: (§4)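 Adult male Swiss albino mice are randomised into seven groups (n = 8; n = 9 for PTZ-only). Treatment is i.p. for 35 days. PTZ is given at 30 mg/kg i.p. on alternate days for 5 weeks. Control mice receive saline; phenobarbital 30 mg/kg i.p. is the reference. Seizure score is rated visually each week. Data are mean ± SEM, ANOVA with Tukey's test.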
# Mus musculus [15] = assay: as §3, with “at 10 to 30” for “at 5”; assay type: functional, organism-based; procedure, shortened: as §4
# Mus musculus [16] = assay: (§5) Reduction in MDA level in brain of Swiss albino mouse model of pentylenetetrazole-induced kindling related chronic epilepsy at 5 to 30 mg/kg, ip administered daily for 5 weeks followed by injection of 30 mg/kg, ip PTZ on every alternate day till full kindling development by spectrophotometry; assay type: functional, organism-based
# Procedure, shortened: (§6)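 PTZ-kindled mice (30 mg/kg i.p. on alternate days for 5 weeks) receive i.p. treatment (5, 10, 20, 30 mg/kg) for 35 days. At the end, mice are killed under ether and brains stored at -20 °C for up to 10 h. Readouts are GSH (µg/g wet tissue), MDA (nmol/µg protein), GSH-Px (U/g protein) and NO (µmol/g protein). n = 8 per group (PTZ group n = 6); mean ± SEM, ANOVA with Tukey's test.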
# Mus musculus [17] = assay: as §5, with “Increase” for “Reduction”, “GSH” for “MDA”, “Ellman's reagent based assay” for “spectrophotometry”; assay type: functional, organism-based; procedure, shortened: as §6
# Mus musculus [18] = assay: Increase in GSH-Px level in brain of Swiss albino mouse model of pentylenetetrazole-induced kindling related chronic epilepsy at 5 to 30 mg/kg, ip administered daily for 5 weeks followed by injection of 30 mg/kg, ip PTZ on every alternate day till full kindling development; assay type: functional, organism-based; procedure, shortened: as §6
# Mus musculus [19] = assay: as §5, with “in nitric oxide” for “in MDA”, “at 10” for “at 5”, “by Griess reagent based assay” for “by spectrophotometry”; assay type: functional, organism-based; procedure, shortened: as §6
# Mus musculus [20] = assay: as §5, with “nitric oxide” for “MDA”, “5” for “5 to 30”, “Griess reagent based assay” for “spectrophotometry”; assay type: functional, organism-based; procedure, shortened: as §6
# Mus musculus [21] = assay: Toxicity in Swiss albino mouse assessed as induction of myoclonic jerks at 100 mg/kg, ip after 0.5 hrs during subcutaneous pentylenetetrazole seizure test; assay type: organism-based; parameters: dose 100 mg/kg
# Mus musculus [22] = assay: Toxicity in Swiss albino mouse assessed as induction of death following tonic extension at 300 mg/kg, ip after 4 hrs during maximal electroshock seizure test; assay type: organism-based; parameters: dose 300 mg/kg, route intraperitoneal; conditions: in vivo
# Mus musculus [23] = assay: as §3, with “reduction in incidence and seizure severity” for “reduction in seizure severity”, “by at 30 mg/kg, ip” for “by at 5 mg/kg, ip”; assay type: functional, organism-based
# Procedure, shortened: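 Adult Swiss albino male mice, randomised to seven groups (n = 8; PTZ group n = 9). Test drug given i.p. over 35 days, with PTZ 30 mg/kg i.p. on alternate days for 5 weeks. Seizures scored visually each week. Mean score ± SEM compared by ANOVA with Tukey's test.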
Structure (SMILES),MED50 (Mus musculus [1]) [mg/kg],MED50 (Mus musculus [2]) [mg/kg],TD50 at 0.5 h [3] [mg/kg],TD50 at 4 h [4] [mg/kg],Activity (Mus musculus [5]),Activity (Mus musculus [6]),MED50 (Mus musculus [7]) [mg/kg],Activity (Mus musculus [9]),Activity (Mus musculus [10]),Activity (Mus musculus [11]),MED50 (Mus musculus [13]) [mg/kg],other results
CCOC(=O)Nc1ccc(N2CCN(C(=O)c3ccccc3)CC2)cc1,100,300,300,300,inactive,inactive,–,–,–,–,–,–
CCOC(=O)Nc1ccc(N2CCN(Cc3ccc4c(c3)OCO4)CC2)cc1,–,–,–,–,inactive,–,300,inactive,Non-toxic,Non-toxic,–,Activity (Mus musculus [8]): inactive; Activity (Mus musculus [12]): Toxic
CCOC(=O)Nc1ccc(N2CCN(c3ccc(C(C)=O)cc3)CC2)cc1,100,100,–,–,–,–,100,–,Non-toxic,Non-toxic,30,Activity (Mus musculus [14]): Active; Activity (Mus musculus [15]): Active; Activity (Mus musculus [16]): Active; Activity (Mus musculus [17]): Active; Activity (Mus musculus [18]): Active; Activity (Mus musculus [19]): Active; Activity (Mus musculus [20]): inactive
CCOC(=O)Nc1ccc(N2CCN(C(=O)c3ccco3)CC2)cc1,100,–,–,–,inactive,inactive,–,inactive,Non-toxic,Non-toxic,–,–
CCOC(=O)Nc1ccc(N2CCN(c3ccc(C)cc3)CC2)cc1,100,–,100,100,–,–,100,inactive,–,–,30,Activity (Mus musculus [21]): Toxic
CCOC(=O)Nc1ccc(N2CCN(C)CC2)cc1,–,–,–,–,inactive,inactive,–,inactive,Non-toxic,Non-toxic,–,Activity (Mus musculus [8]): inactive
CCOC(=O)Nc1ccc(N2CCN(C(c3ccccc3)c3ccccc3)CC2)cc1,300,300,–,–,inactive,inactive,–,–,Non-toxic,Non-toxic,–,–
CCCC(CCC)C(=O)O [VALPROIC ACID],–,300,–,–,inactive,inactive,–,–,Non-toxic,Non-toxic,–,Activity (Mus musculus [8]): inactive
NC(=O)N1c2ccccc2C=Cc2ccccc21 [CARBAMAZEPINE],100,300,100,300,–,–,100,–,–,–,30,–
CCOC(=O)Nc1ccc(N2CCN(c3ccncc3)CC2)cc1,300,–,300,100,–,inactive,–,inactive,–,–,100,Activity (Mus musculus [22]): Toxic
CCC1(c2ccccc2)C(=O)NC(=O)NC1=O,–,–,–,–,–,–,–,–,–,–,–,Activity (Mus musculus [23]): Active
O=C1NC(=O)C(c2ccccc2)(c2ccccc2)N1 [PHENYTOIN],30,–,–,–,–,inactive,–,inactive,–,–,30,–
